MCC, MIC and IC50 data for six compounds are collected here from ChEMBL document CHEMBL1122581, “Antiviral activity of C-5 substituted tubercidin analogues” (1984).

Converted amounts (≈) assume the structure as drawn. Bounds are passed on as bounds.

Holding throughout (format): functional
The subject of one test is Vero. In words: Concentration required to cause a microscopically detectable alteration in cell morphology in vero cell cultures. The following applies: Chlorocebus sabaeus, read-out: Min cytotoxic concentration. The essentials: (§1)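 Uninfected cell monolayers were run in parallel with the antiviral assays and exposed to compound for the same period as the infected cultures. The end point was the lowest concentration giving a microscopically detectable disruption of normal cell morphology.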

For test [1], the system named is Vesicular stomatitis virus. The test can be described thus: Concentration required to reduce vesicular stomatitis virus induced cytopathogenicity by 50% in primary rabbit kidney cell cultures. (Cytopathic effects are the visible damage that an infection or toxin causes in cultured cells.)
Another test relates to Human respirovirus 3. The test can be described thus: Concentration required to reduce parainfluenza virus type 3 induced cytopathogenicity by 50% in vero cell cultures.
The subject of a further test is Poliovirus 1. In words: Concentration required to reduce polio virus type 1 induced cytopathogenicity by 50% in HeLa cell cultures. The following applies: Enterovirus C.
Test [2] relates to Mammalian orthoreovirus 1. In words: Concentration required to reduce reovirus type 1 induced cytopathogenicity by 50% in vero cell cultures.
A further test has as its system Human alphaherpesvirus 2. The test can be described thus: Concentration required to reduce HSV-2 (G) induced cytopathogenicity by 50% in primary rabbit kidney cell cultures.
In the next test the test system is HeLa. The test can be described thus: Concentration required to cause a microscopically detectable alteration in cell morphology in HeLa cell cultures. The following applies: Homo sapiens, read-out: Min cytotoxic concentration. An outline of the steps: as §1
The test system of the next test is Sindbis virus. In words: Concentration required to reduce sindbis virus induced cytopathogenicity by 50% in vero cell cultures.
The subject of test [3] is Coxsackievirus B4. In words: Concentration required to reduce coxsackie virus 4 induced cytopathogenicity by 50% in HeLa cell cultures. The following applies: Enterovirus B.
The subject of test [4] is Coxsackievirus B4. In words: Concentration required to reduce coxsackie virus B4 induced cytopathogenicity by 50% in vero cell cultures. The following applies: Enterovirus B.
The next test is filed under the species Oryctolagus cuniculus. In words: Concentration required to cause a microscopically detectable alteration in cell morphology in primary rabbit kidney cell cultures. The following applies: read-out: Min cytotoxic concentration. The essentials: as §1
In a further test the test system is Human alphaherpesvirus 1. The test can be described thus: Concentration required to reduce HSV-1 (KOS) induced cytopathogenicity by 50% in primary rabbit kidney cell cultures.
The test system of test [5] is Vesicular stomatitis virus. In words: Concentration required to reduce vesicular stomatitis virus induced cytopathogenicity by 50% in HeLa cell cultures.
The next test deals with L1210. In words: Dose required to inhibit proliferation of L-1210 Cells by 50%. The following applies: Mus musculus, read-out: ID50 (the source's name). An outline of the steps: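 Inhibition of proliferation of murine leukemia L-1210 cells in exponential growth phase. ID50 is the dose inhibiting cell proliferation by 50%, given plus or minus standard deviation.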

Consider `Nc1ncnc2c1c(Br)c(Br)n2C1O[C@H](CO)[C@@H](O)[C@H]1O` (stereo partly drawn), for which the MCC in the test with Vero was determined as 40 µg/mL; with HeLa, 40 µg/mL; in the test listed under Oryctolagus cuniculus, 100 µg/mL. The MIC is above 40 µg/mL in test [1]; above 10 µg/mL in the test with Human respirovirus 3; above 10 µg/mL with Poliovirus 1; 10 µg/mL (≈ 23.6 µM) in [2]; above 40 µg/mL with Human alphaherpesvirus 2; above 10 µg/mL in the test on Sindbis virus. For the same compound, the MIC was above 10 µg/mL against Coxsackievirus B4 [3], 10 µg/mL (≈ 23.6 µM) with Coxsackievirus B4 [4], above 100 µg/mL in the test with Human alphaherpesvirus 1 and above 10 µg/mL in test [5]. The IC50 in the test with L1210 came to 2.31 µg/mL (≈ 5.45 µM).

`Nc1nccc2c1ncn2[C@@H]1C[C@H](CO)[C@H](O)C1O` (stereo partly drawn): the MCC in the test with Vero is above 100 µg/mL; with HeLa it was above 400 µg/mL; in the test listed under Oryctolagus cuniculus, above 200 µg/mL. The MIC is 0.07 µg/mL (≈ 0.265 µM) in test [1]; 2 µg/mL (≈ 7.57 µM) in the test with Human respirovirus 3; above 400 µg/mL against Poliovirus 1; 2 µg/mL (≈ 7.57 µM) in test [2]; 300 µg/mL (≈ 1140 µM) in the test on Human alphaherpesvirus 2; 20 µg/mL (≈ 75.7 µM) against Sindbis virus. The MIC is above 400 µg/mL in the test on Coxsackievirus B4 [3], 2 µg/mL (≈ 7.57 µM) in the test with Coxsackievirus B4 [4], above 400 µg/mL with Human alphaherpesvirus 1 and 0.7 µg/mL (≈ 2.65 µM) in test [5].

`Nc1ncnc2c1c(/C=C/Br)cn2C1O[C@H](CO)[C@@H](O)[C@H]1O` (stereo partly drawn): the values for the MCC with Vero, with HeLa and in the test filed under Oryctolagus cuniculus were 4 µg/mL, 4 µg/mL and above 4 µg/mL, respectively. Also, the MIC is above 1 µg/mL in test [1]; 1 µg/mL (≈ 2.69 µM) in the test on Human respirovirus 3; above 1 µg/mL with Poliovirus 1; 1 µg/mL (≈ 2.69 µM) in test [2]; above 1 µg/mL in the test on Human alphaherpesvirus 2; above 1 µg/mL with Sindbis virus. Moreover, the MIC (against Coxsackievirus B4 [3]; in the test on Coxsackievirus B4 [4]; in the test with Human alphaherpesvirus 1; in test [5]) was above 1 µg/mL throughout. In addition, the IC50 in the test with L1210 is 7.84 µg/mL (≈ 21.1 µM).

As to `Nc1ncnc2c1cc(Br)n2C1O[C@H](CO)[C@@H](O)[C@H]1O` (stereo partly drawn), the MCC is 400 µg/mL in the test with Vero, 400 µg/mL in the test with HeLa and above 400 µg/mL in the test filed under Oryctolagus cuniculus. Further, the MIC is 300 µg/mL (≈ 869 µM) in [1]; 70 µg/mL (≈ 203 µM) with Human respirovirus 3; 150 µg/mL (≈ 435 µM) in the test with Poliovirus 1; 70 µg/mL (≈ 203 µM) in test [2]; above 400 µg/mL in the test with Human alphaherpesvirus 2; above 200 µg/mL against Sindbis virus. For the same compound, the MIC against Coxsackievirus B4 [3] was above 200 µg/mL; with Coxsackievirus B4 [4] it was 70 µg/mL (≈ 203 µM); in the test on Human alphaherpesvirus 1, above 400 µg/mL; in test [5] it was 400 µg/mL (≈ 1160 µM). Besides, in the test with L1210, the IC50 was 36.5 µg/mL (≈ 106 µM).

Take `Nc1ncnc2c1c(Cl)c(Cl)n2C1O[C@H](CO)[C@@H](O)[C@H]1O` (stereo partly drawn): the MCC in the test on Vero, in the test on HeLa and in the test filed under Oryctolagus cuniculus was 40 µg/mL throughout. The MIC is above 40 µg/mL in test [1]; above 10 µg/mL in the test on Human respirovirus 3; above 10 µg/mL in the test on Poliovirus 1; above 10 µg/mL in [2]; above 40 µg/mL with Human alphaherpesvirus 2; above 10 µg/mL in the test with Sindbis virus. Also, the MIC in the test with Coxsackievirus B4 [3] is above 10 µg/mL; against Coxsackievirus B4 [4] it was above 10 µg/mL; in the test on Human alphaherpesvirus 1, above 40 µg/mL; in test [5], above 10 µg/mL. Also, in the test with L1210, the IC50 stood at 10.1 µg/mL (≈ 30.1 µM).

With `N#Cc1cn([C@@H]2O[C@H](CO)[C@@H](O)[C@H]2O)c2ncnc(N)c12` [TOYOCAMYCIN], the MCC in the test with Vero is 0.04 µg/mL; in the test with HeLa, above 0.4 µg/mL; in the test listed under Oryctolagus cuniculus, above 0.04 µg/mL. The MIC was above 1 µg/mL in test [1]; above 0.01 µg/mL in the test with Human respirovirus 3; above 0.01 µg/mL against Poliovirus 1; above 0.01 µg/mL in test [2]; 0.07 µg/mL (≈ 0.24 µM) with Human alphaherpesvirus 2; above 0.01 µg/mL in the test with Sindbis virus. Besides, the MIC is above 0.01 µg/mL in the test with Coxsackievirus B4 [3], above 0.01 µg/mL in the test with Coxsackievirus B4 [4], above 0.04 µg/mL against Human alphaherpesvirus 1 and 0.07 µg/mL (≈ 0.24 µM) in test [5]. Besides, the IC50 with L1210 amounted to 0.006 µg/mL (≈ 0.0206 µM).
